Measurements: ChEMBL document CHEMBL6120953, “Targeting Plasmodium falciparum IspD in the Methyl-d-erythritol Phosphate Pathway: Urea-Based Compounds with Nanomolar Potency on Target and Low-Micromolar Whole-Cell Activity” (J Med Chem, 2024)
Activity calls are given as the source filed them. No cut-off for these calls is given here.

How the values were obtained:
Plasmodium falciparum [1] = assay: Uncompetitive inhibition of Plasmodium falciparum IspD at 19.5 to 625 uM in presence of MEP by lineweaver-burk plot analysis; conditions: dose 19.5-625 µM
In short: (§1)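 LC-MS IspD assay without coupling enzymes: 0.1 μM PfIspD, 2.0 mM MgCl2 in 100 mM Tris-HCl pH 7.6, 1 mM DTT, preincubated with inhibitor 10 min at 37 °C. One substrate varied 0–500 μM with the other at 500 μM; 40 min at 37 °C, heat-stopped at 95 °C. CDP-ME product quantified by HILIC LC-MS/MS with internal standard; Lineweaver–Burk plots.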

Plasmodium falciparum [2] = assay: Non-competitive inhibition of Plasmodium falciparum IspD at 19.5 to 625 uM in presence of CTP by lineweaver-burk plot analysis; conditions: dose 19.5-625 µM; in short: as §1

N#Cc1ccc(NC(=O)Nc2cccc(S(=O)(=O)N3CCCC3)c2)cc1
inhibition (Plasmodium falciparum [1]): Active | inhibition (Plasmodium falciparum [2]): Active
